Results on 22 compounds are retold here after ChEMBL document CHEMBL3351550, “Synthesis and antiangiogenic activity of 6-amido-2,4,5-trimethylpyridin-3-ols” (2014).

The test system of experiment [1] is Chorioallantoic membrane. Nature of the experiment: Antiangiogenic activity in chicken chorioallantoic membrane assessed as inhibition of VEGF-induced blood vessel formation at 0.01 nmol/CAM treated 30 mins after VEGF addition measured after 3 days relative to control. In kind it is functional, cell membranes. The settings on record: Gallus gallus. In short, it runs like this: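 Chick embryo CAM; angiogenesis induced with VEGF (20 ng/CAM) before compound. Compound stock diluted in PBS to 1.0 μM, 10 μL applied to a disk on the CAM, giving 0.01 nmol/CAM. Read-out is the number of new blood vessel branch points in the area under the disk, compared against VEGF-treated CAMs.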

The subject of experiment [2] is Chorioallantoic membrane. Nature of the experiment: Antiangiogenic activity in chicken chorioallantoic membrane assessed as inhibition of VEGF-induced blood vessel formation treated 30 mins after VEGF addition measured after 3 days. In kind it is functional, cell membranes. The settings on record: Gallus gallus. In short, it runs like this:
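VEGF (20 ng/CAM)-induced angiogenesis on chick embryo CAM, with compound applied afterwards on a disk. New vessel branch points under the disk were counted at several doses, mean ± SEM, n at least six. ID50 taken from dose-response curves.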

The test system of experiment [3] is A549. Put plainly: Antitumor activity in human A549 cells inoculated with chicken chorioallantoic membrane assessed as inhibition of tumor weight at 0.01 pmol/CAM after 5 days. The class given is functional. Put shortly:
(§1)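 A549 cells (2×10^6 cells/CAM) in Matrigel inoculated onto chick CAM and treated once with compound at implantation. The tumor mass grown on the CAM was excised and weighed, and inhibition is relative to untreated controls, means ± S.E.M., at least six embryos.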

Experiment [4] deals with A549. Nature of the experiment: Antitumor activity in human A549 cells inoculated with chicken chorioallantoic membrane assessed as inhibition of tumor weight at 0.1 pmol/CAM after 5 days. The class given is functional. In short, it runs like this:
as §1

Experiment [5] concerns A549. Nature of the experiment: Antitumor activity in human A549 cells inoculated with chicken chorioallantoic membrane assessed as inhibition of tumor weight at 1 pmol/CAM after 5 days. The class given is functional. Put shortly:
as §1

The test system of experiment [6] is A549. Put plainly: Antitumor activity in human A549 cells inoculated with chicken chorioallantoic membrane assessed as inhibition of tumor weight at 0.001 pmol/CAM after 5 days. The class given is functional. In short, it runs like this:
as §1

For experiment [7], the system named is Chorioallantoic membrane. Put plainly: Antiangiogenic activity in human A549 cells inoculated with chicken chorioallantoic membrane assessed as inhibition of blood vessel branch points around tumor at 0.01 pmol/CAM after 5 days. In kind it is functional, Gallus gallus. Put shortly: (§2)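 A549 human lung cancer cells (2×10^6 cells/CAM) in Matrigel implanted on top of the CAM, with compound given once at implantation. New vessel branch points around the tumor were counted as for the VEGF CAM assay. Inhibition is relative to untreated CAMs, mean ± S.E.M. of at least six embryos.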

In experiment [8] the test system is Chorioallantoic membrane. Nature of the experiment: Antiangiogenic activity in human A549 cells inoculated with chicken chorioallantoic membrane assessed as inhibition of blood vessel branch points around tumor at 0.1 pmol/CAM after 5 days. In kind it is functional, Gallus gallus. In short, it runs like this:
as §2

The test system of experiment [9] is Chorioallantoic membrane. Nature of the experiment: Antiangiogenic activity in human A549 cells inoculated with chicken chorioallantoic membrane assessed as inhibition of blood vessel branch points around tumor at 1 pmol/CAM after 5 days. In kind it is functional, Gallus gallus. Put shortly: as §2

The structures appear in SMILES notation.

One may read the inhibition as the percentage by which the read-out fell short of the control. Take `CCCCCCCCCCCC(=O)Nc1nc(C)c(O)c(C)c1C`: in [1], the inhibition stood at 57.4%. Moreover, the ID50 in experiment [2] came out at 14.9 fmol. The “inhibition (INH)” value is on record as 26% in experiment [3], 31.3% in experiment [4], 38.2% in experiment [5] and 21.7% in experiment [6].

For the compound `Cc1nc(NC(=O)C2CCCC2)c(C)c(C)c1O`, the inhibition in experiment [1] turned out to be 81.8%. Also, in [2], the ID50 was 3.6 fmol. The “inhibition (INH)” value was found to be 24% in experiment [3], 45.1% in experiment [4], 62.7% in experiment [5] and 13.2% in experiment [6].

Consider `CCCCCCCCCCCCCCCC(=O)Nc1nc(C)c(O)c(C)c1C`, for which the inhibition in experiment [1] came to 59.9%.

Take `Cc1nc(NC(=O)C(C)C)c(C)c(C)c1O`: the inhibition in [1] is 53.2%.

Turning to `CCCCCCCC(=O)Nc1nc(C)c(O)c(C)c1C`, the inhibition in experiment [1] came to 74.7%.

Turning to `CC(=O)Nc1nc(C)c(O)c(C)c1C`, the inhibition in experiment [1] was found to be 84.8%. In addition, the ID50 in experiment [2] is 8.7 fmol. Besides, the “inhibition (INH)” value in experiment [3] amounted to 34.2%; in experiment [4], 37.9%; in [5], 47.7%; in experiment [6], 20.3%.

Turning to `Cc1nc(NC(=O)c2ccc(F)cc2)c(C)c(C)c1O`, in [1], the inhibition is 75.3%.

Take `Cc1nc(NC(=O)CC(C)C)c(C)c(C)c1O`: the inhibition in experiment [1] is 75.6%.

Take `CN(C)c1ccc(/C=C2\C(=O)Nc3ccccc32)cc1`: in [1], the inhibition was determined as 78%. Further, the ID50 in [2] was found to be 39.7 fmol. Further, the “inhibition (INH)” value came out at 20.8% in [7]; 25.1% in experiment [8]; 36.2% in experiment [9]; 16.2% in experiment [3]; 23.4% in experiment [4]; 26.8% in [5].

With `Cc1nc(NC(=O)c2cccs2)c(C)c(C)c1O`, the inhibition in [1] was found to be 74.8%.

As to `Cc1nc(NC(=O)c2ccccc2)c(C)c(C)c1O`, the inhibition in experiment [1] turned out to be 77.3%.

As for `Cc1nc(NC(=O)CCCCl)c(C)c(C)c1O`, in experiment [1], the inhibition worked out at 70.2%.

With `CC(=O)Nc1ccc(O)cc1`, in experiment [1], the inhibition is 77.9%. In addition, the ID50 in experiment [2] is 397 fmol.

As to `CCN(CC)CCNC(=O)c1c(C)[nH]c(/C=C2\C(=O)Nc3ccc(F)cc32)c1C`, the inhibition in experiment [1] was found to be 88.8%. Further, the ID50 in [2] came out at 380 fmol.

As for `Cc1nc(NC(=O)c2cccc3ccccc23)c(C)c(C)c1O`, the inhibition in experiment [1] turned out to be 75.8%.

On to `Cc1nc(NC(=O)Cc2ccccc2)c(C)c(C)c1O`, for which, in experiment [1], the inhibition was 69.6%.

Consider `Cc1nc(NC(=O)CCc2ccccc2)c(C)c(C)c1O`, for which the inhibition in experiment [1] came out at 74.2%.

As for `Cc1nc(NC(=O)c2ccc(C(C)(C)C)cc2)c(C)c(C)c1O`, the inhibition in experiment [1] came to 74.2%.

For the compound `COc1ccc(C(=O)Nc2nc(C)c(O)c(C)c2C)cc1`, the inhibition in experiment [1] is 69.7%.

On to `Cc1nc(NC(=O)C2CCCCC2)c(C)c(C)c1O`, for which, in [1], the inhibition was 76.3%.

For the compound `Cc1nc(NC(=O)C(C)(C)C)c(C)c(C)c1O`, the inhibition in experiment [1] is 73.2%.

`Cc1nc(NC(=O)c2ccc3c(c2)OCO3)c(C)c(C)c1O`: the inhibition in experiment [1] was 64.8%.
